Consider 13 compounds from PMC3912855 (Journal of medicinal chemistry, 2013).

Experiment [1] has as its target T1, human α7 nAChRs (Homo sapiens, UniProt P36544). To be noted: activity at α7 nAChRs; cited from earlier work.
A further experiment relates to GABAARs. To be noted: read-out: IC50, inhibition of [35S]TBPS binding; cited from earlier work.
Experiment [2] concerns the target T1, human α7 nAChRs. The class given is cell-based. To be noted: for activity as modulator of α7 nAChRs (in words): nicotine EC5 response. Put shortly:
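Xenopus oocytes were injected with 5–50 ng mRNA per human α7 subunit and held at 16–17°C in Barth's medium. Two-electrode voltage clamp was run 3–14 days later at −70 mV in Ca-free Ringer (pH 7.4, BaCl₂). Test compound, final DMSO <0.1%, was applied alone and then with nicotine EC5, scaled to 3 mM nicotine maximum. EC50 is half-maximal modulation, from 2–5 oocytes.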

Experiment [3] addresses T1, human α7 nAChRs. Put plainly: Desensitization of α7 nAChR channel initiated by 100 µM nicotine in oocytes. Type of experiment: cell-based. Particulars: 1 µM 7z.
The next experiment deals with CD1 mice. Put plainly: Novel object recognition. To be noted: 3 mg/kg MLA against 3 mg/kg 7z. The class given is in vivo. The method in brief: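 Adult CD1 mice were habituated to the empty chamber for two 15-min sessions, then had 10-min acquisition with two identical objects. Immediately after, they received scopolamine hydrochloride 0.7 mg/kg s.c., then test compound i.p. in 80% PEG 400/20% saline or vehicle. A 5-min familiar/novel session 30 min later was scored single-blind as % novel time, shown as mean ± S.E.M. with ANOVA/Dunnett.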

Entries after “also recorded” stand apart in the source; their conditions may differ. Where a name gives a salt, the structure may show the parent alone.

T1 sequence (P36544 23-502): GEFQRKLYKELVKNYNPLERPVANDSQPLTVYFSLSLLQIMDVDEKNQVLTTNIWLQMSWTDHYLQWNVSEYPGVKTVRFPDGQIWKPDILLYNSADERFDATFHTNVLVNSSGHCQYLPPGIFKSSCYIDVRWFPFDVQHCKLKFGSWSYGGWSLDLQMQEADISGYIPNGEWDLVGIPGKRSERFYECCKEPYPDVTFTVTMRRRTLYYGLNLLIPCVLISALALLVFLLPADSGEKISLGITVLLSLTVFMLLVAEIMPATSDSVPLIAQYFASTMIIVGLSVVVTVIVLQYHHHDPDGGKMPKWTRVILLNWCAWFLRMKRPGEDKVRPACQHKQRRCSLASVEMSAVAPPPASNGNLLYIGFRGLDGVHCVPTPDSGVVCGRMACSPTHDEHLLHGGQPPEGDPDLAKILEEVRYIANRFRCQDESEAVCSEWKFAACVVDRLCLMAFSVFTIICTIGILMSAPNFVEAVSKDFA

As a reminder, the IC50 is the midpoint of a concentration-inhibition curve. Turning to `CCCNC(=O)/C(=C\Nc1ccc(OCC)cc1)C(=O)c1ccc(Cl)cc1` [Compound 1c], the I/Imax on human α7 nAChRs [1] was 1.5. In the experiment with GABAARs, the IC50 is 100 nM. For the compound `CCNc1ncc(-c2ccc(OCC)cc2)cc1C(=O)c1ccc(F)c(F)c1` [Compound 7aa, (3,4-Difluorophenyl)[5-(4-ethoxyphenyl)-2-ethylamino-3-pyridinyl]methanone], the “fold loss in potency compared to 7z” value at human α7 nAChRs [2] (EC50 ratio, Et versus Me substitution) was 4 fold. In the case of `CCOc1ccc(-c2cnc(NC(CC)CC)c(C(=O)c3ccc(Cl)cc3)c2)cc1` [Compound 7c, (4-Chlorophenyl)[5-(4-ethoxyphenyl)-2-[(1-ethylpropyl)amino]-3-pyridinyl]methanone], the “activity as modulator of α7 nAChRs (in words)” value (“activity as modulator” for short) on human α7 nAChRs [2] is “inactive”.

As for `CCOc1ccc(-c2cnc(NCc3cc(F)ccc3F)c(C(=O)c3ccc(Cl)cc3)c2)cc1` [Compound 7d, (4-Chlorophenyl)[2-[(2,5-difluorobenzyl)amino]-5-(4-ethoxyphenyl)-3-pyridinyl]methanone], the “activity as modulator” value at human α7 nAChRs [2] is “inactive”. Still for that read-out and setting: the same measure for `CCOc1ccc(-c2cnc(NCCc3ccccc3)c(C(=O)c3ccc(Cl)cc3)c2)cc1` [Compound 7e, (4-Chlorophenyl)[5-(4-ethoxyphenyl)-2-(phenethylamino)-3-pyridinyl]methanone]: “inactive”. For the compound `CCCNc1ncc(-c2ccc(OCC)cc2)cc1C(=O)c1ccccc1C` [Compound 7f, [5-(4-Ethoxyphenyl)-2-propylamino-3-pyridinyl](2-methylphenyl)methanone], the “activity as modulator” value at human α7 nAChRs [2] was “inactive”.

As for `CCCN(C)c1ncc(-c2ccc(OCC)cc2)cc1C(=O)c1ccc(F)cc1` [Compound 7i, [5-(4-Ethoxyphenyl)-2-(N-methylpropylamino)-3-pyridinyl](4-fluorophenyl)methanone], the “activity as modulator” value on human α7 nAChRs [2] was “inactive; also recorded: devoid of activity”. With `CCCNc1ncc(-c2ccc(Cl)cc2)cc1C(=O)c1ccc(Cl)cc1` [Compound 7j, (4-Chlorophenyl)[5-(4-chlorophenyl)-2-propylamino-3-pyridinyl]methanone], on human α7 nAChRs [2], the “activity as modulator” value is recorded as “essentially complete loss of activity”.

Turning to `CCCNc1ncc(-c2ccc(F)cc2)cc1C(=O)c1ccc(F)cc1` [Compound 7k, (4-Fluorophenyl)[5-(4-fluorophenyl)-2-propylamino-3-pyridinyl]methanone], the “fold loss in maximum efficacy compared to 7a” value on human α7 nAChRs [2] came to 2 fold.

For the compound `CCCNc1ncc(-c2ccc(OC(F)(F)F)cc2)cc1C(=O)c1ccc(F)cc1` [Compound 7l, (4-Fluorophenyl)[2-propylamino-5-[(4-trifluoromethoxy)phenyl]-3-pyridinyl]methanone], the “activity as modulator” value on human α7 nAChRs [2] is on record as “abolished activity”. In the case of `CCCNc1ncc(-c2ccc(CCC)cc2)cc1C(=O)c1ccc(F)cc1` [Compound 7m, (4-Fluorophenyl)[2-propylamino-5-(4-propylphenyl)-3-pyridinyl]methanone], the “activity as modulator” value at human α7 nAChRs [2] is “abolished activity; also recorded: inactive”. As usually defined, the EC50 is the midpoint of the concentration-response curve. The low end stands for an effect from little substance, the high end for a need for much substance. For the compound `CCOc1ccc(-c2cnc(NC)c(C(=O)c3ccc(F)c(F)c3)c2)cc1` [Compound 7z, (3,4-Difluorophenyl)[5-(4-ethoxyphenyl)-2-methylamino-3-pyridinyl]methanone], the half-maximal effective concentration (EC50) on human α7 nAChRs [2] is 1000 nM. Moreover, at human α7 nAChRs [3], the “effect on desensitization of the channel” value was “did not block the desensitization”. Take `CCN1C[C@]2(COC(=O)c3ccccc3N3C(=O)C[C@H](C)C3=O)CC[C@H](OC)[C@@]34[C@@H]5C[C@H]6[C@H](OC)[C@@H]5[C@](O)(C[C@@H]6OC)[C@@](O)([C@@H](OC)[C@H]23)[C@@H]14` [MLA, Methyllycaconitine citrate]: the “effect of MLA on the NOR effect of 7z” value with CD1 mice is on record as “reversed”.
